Holding throughout (assay type): functional
The subject of test [1] is Pseudomonas aeruginosa. Briefly: Antimicrobial activity against Pseudomonas aeruginosa ATCC 9027 by broth microdilution method. In outline: (§1)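 Inocula were saline (0.85% NaCl) suspensions at 0.5 McFarland (150 × 10⁶ CFU/mL). Compounds were first screened by agar dilution on Mueller-Hinton agar, and active ones then went to broth microdilution. MIC is the lowest concentration inhibiting growth. The negative control was medium containing DMSO at the final concentration, without compound.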
On the technique in general: Dilution methods test growth across graded concentrations, often in twofold steps.

The test system of test [2] is Staphylococcus epidermidis. Briefly: Antimicrobial activity against Staphylococcus epidermidis ATCC 12228 by broth microdilution method. The essentials: as §1
The next test has as its system Micrococcus luteus. Briefly: Antimicrobial activity against Micrococcus luteus ATCC 10240 by broth microdilution method. The essentials: as §1
Test [3] concerns Staphylococcus aureus. Briefly: Ratio of MBC to MIC for methicillin-resistant Staphylococcus aureus 14001 by broth microdilution method. The essentials:
(§2)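 Inoculum in sterile saline (0.85% NaCl), adjusted to 0.5 McFarland (150 × 10⁶ CFU/mL). Compounds first screened by agar dilution on Mueller-Hinton agar, then titrated by broth microdilution. Medium with DMSO at the final concentration and no compound served as negative control. MIC is the lowest concentration inhibiting growth. MBC is the lowest concentration giving >99.9% reduction in CFU of the initial inoculum.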

Test [4] deals with Staphylococcus aureus. In words: Antimicrobial activity against Staphylococcus aureus ATCC 25923 by broth microdilution method. The essentials: as §1
In the next test the test system is Escherichia coli. In words: Antimicrobial activity against Escherichia coli ATCC 25922 by broth microdilution method. In outline:
as §1

Another test relates to Bacillus subtilis. Briefly: Antimicrobial activity against Bacillus subtilis ATCC 6633 by broth microdilution method. The essentials:
as §1

A further test concerns Bacillus cereus. In words: Antimicrobial activity against Bacillus cereus ATCC 10876 by broth microdilution method. In outline: as §1
Another test relates to Proteus mirabilis. Briefly: Antimicrobial activity against Proteus mirabilis ATCC 12453 by broth microdilution method. The essentials: as §1
Test [5] has as its system Staphylococcus aureus. Briefly: Antimicrobial activity against methicillin-resistant Staphylococcus aureus 14001 by broth microdilution method. In outline: as §2
Test [6] has as its system Pseudomonas aeruginosa. Briefly: Ratio of ciprofloxacin MIC to compound MIC for Pseudomonas aeruginosa ATCC 9027 by broth microdilution method.

In brackets after ≈: the same amount, converted by molar mass.

Usually MIC stands for the lowest concentration that inhibits growth of the organism. High values mean a less susceptible organism, low ones a more susceptible organism. The term MBC denotes the lowest tested concentration that kills the bacteria rather than only halting them. A high value points to less potent killing.

In the case of `CCCCn1c(-c2cccc(Cl)c2)nn(CN2CCN(c3cc4c(cc3F)c(=O)c(C(=O)O)cn4C3CC3)CC2)c1=S`, the minimal inhibitory concentration (MIC) against Pseudomonas aeruginosa [1] is 0.8 µM (≈ 0.489 µg/mL); in [2], 1.6 µM (≈ 0.978 µg/mL); with Micrococcus luteus, 6.4 µM (≈ 3.91 µg/mL); with Staphylococcus aureus [4], 3.19 µM (≈ 1.95 µg/mL); in the test with Escherichia coli, 0.098 µM (≈ 0.0599 µg/mL); in the test on Bacillus subtilis, 0.2 µM (≈ 0.122 µg/mL). Moreover, the minimal inhibitory concentration (MIC) against Bacillus cereus amounted to 0.39 µM (≈ 0.238 µg/mL); against Proteus mirabilis, 0.098 µM (≈ 0.0599 µg/mL); against Staphylococcus aureus [5] it was 1.6 µM (≈ 0.978 µg/mL). The Ratio in the test on Staphylococcus aureus [3] stood at 1. The molecule also had a minimal bactericidal concentration (MBC) in the test on Staphylococcus aureus [5] of 1.6 µM (≈ 0.978 µg/mL).

For `CCCCCCn1c(-c2cccc(Cl)c2)nn(CN2CCN(c3cc4c(cc3F)c(=O)c(C(=O)O)cn4C3CC3)CC2)c1=S`, the MIC in the test with Pseudomonas aeruginosa [1] came to 0.77 µM (≈ 0.492 µg/mL); in test [2], 1.53 µM (≈ 0.978 µg/mL); with Micrococcus luteus, 3.05 µM (≈ 1.95 µg/mL); in the test with Staphylococcus aureus [4], 1.53 µM (≈ 0.978 µg/mL); with Escherichia coli, 0.047 µM (≈ 0.03 µg/mL); with Bacillus subtilis, 0.19 µM (≈ 0.121 µg/mL). Besides, the results for the minimum inhibitory concentration (MIC) in the test with Bacillus cereus, in the test on Proteus mirabilis and in the test on Staphylococcus aureus [5] were 0.77 µM (≈ 0.492 µg/mL), 0.19 µM (≈ 0.121 µg/mL) and 1.53 µM (≈ 0.978 µg/mL), respectively. For the same molecule, the Ratio with Staphylococcus aureus [3] is recorded as 2. Also, the MBC against Staphylococcus aureus [5] was found to be 3.05 µM (≈ 1.95 µg/mL).

As to `O=C(O)c1cn(C2CC2)c2cc(N3CCN(Cn4nc(-c5cccc(O)c5)n(-c5cccc([N+](=O)[O-])c5)c4=S)CC3)c(F)cc2c1=O`, the MIC amounted to 0.18 µM (≈ 0.118 µg/mL) in the test with Pseudomonas aeruginosa [1]; 0.74 µM (≈ 0.487 µg/mL) in [2]; 1.49 µM (≈ 0.98 µg/mL) against Micrococcus luteus; 0.74 µM (≈ 0.487 µg/mL) against Staphylococcus aureus [4]; 0.023 µM (≈ 0.0151 µg/mL) with Escherichia coli; 0.18 µM (≈ 0.118 µg/mL) in the test on Bacillus subtilis. Further, the results for the minimal inhibitory concentration (MIC) against Bacillus cereus, against Proteus mirabilis and against Staphylococcus aureus [5] were 0.18 µM (≈ 0.118 µg/mL), 0.023 µM (≈ 0.0151 µg/mL) and 0.36 µM (≈ 0.237 µg/mL), respectively. For the same molecule, the Ratio came to 4 with Pseudomonas aeruginosa [6] and 2 in the test on Staphylococcus aureus [3]. The molecule further yielded an MBC with Staphylococcus aureus [5] of 0.74 µM (≈ 0.487 µg/mL).

Regarding `O=C(O)c1cn(C2CC2)c2cc(N3CCN(Cn4nc(-c5cccc(O)c5)n(-c5cccc(I)c5)c4=S)CC3)c(F)cc2c1=O`, the MIC in the test on Pseudomonas aeruginosa [1] is 0.081 µM (≈ 0.0598 µg/mL); in test [2], 0.66 µM (≈ 0.487 µg/mL); in the test on Micrococcus luteus it was 1.33 µM (≈ 0.982 µg/mL); against Staphylococcus aureus [4], 0.66 µM (≈ 0.487 µg/mL); in the test with Escherichia coli, 0.041 µM (≈ 0.0303 µg/mL); with Bacillus subtilis, 0.32 µM (≈ 0.236 µg/mL). In addition, the minimum inhibitory concentration (MIC) against Bacillus cereus stood at 0.16 µM (≈ 0.118 µg/mL); against Proteus mirabilis, 0.041 µM (≈ 0.0303 µg/mL); in the test on Staphylococcus aureus [5] it was 0.66 µM (≈ 0.487 µg/mL). Also, the Ratio is 8 in the test on Pseudomonas aeruginosa [6] and 1 with Staphylococcus aureus [3]. Further, the MBC in the test with Staphylococcus aureus [5] was determined as 0.66 µM (≈ 0.487 µg/mL).

In the case of `O=C(O)c1cn(C2CC2)c2cc(N3CCN(Cn4ncn(-c5cccc(I)c5)c4=S)CC3)c(F)cc2c1=O`, the minimum inhibitory concentration (MIC) was 1.52 µM (≈ 0.983 µg/mL) against Pseudomonas aeruginosa [1]; 6.05 µM (≈ 3.91 µg/mL) in [2]; 24.2 µM (≈ 15.6 µg/mL) against Micrococcus luteus; 12.1 µM (≈ 7.81 µg/mL) with Staphylococcus aureus [4]; 0.093 µM (≈ 0.0601 µg/mL) in the test with Escherichia coli; 0.37 µM (≈ 0.239 µg/mL) in the test with Bacillus subtilis. Besides, the minimal inhibitory concentration (MIC) against Bacillus cereus worked out at 3.02 µM (≈ 1.95 µg/mL); in the test on Proteus mirabilis, 0.18 µM (≈ 0.116 µg/mL); against Staphylococcus aureus [5] it was 6.05 µM (≈ 3.91 µg/mL). Also, in the test with Staphylococcus aureus [3], the Ratio came to 2. The minimum bactericidal concentration (MBC) in the test on Staphylococcus aureus [5] was found to be 12.1 µM (≈ 7.81 µg/mL).

For the molecule `Cc1nn(CN2CCN(c3cc4c(cc3F)c(=O)c(C(=O)O)cn4C3CC3)CC2)c(=S)n1-c1cccc(I)c1`, the MIC in the test on Pseudomonas aeruginosa [1] was found to be 2.95 µM (≈ 1.95 µg/mL); in [2], 23.7 µM (≈ 15.6 µg/mL); with Micrococcus luteus, 94.6 µM (≈ 62.5 µg/mL); against Staphylococcus aureus [4], 23.7 µM (≈ 15.6 µg/mL); with Escherichia coli, 0.36 µM (≈ 0.238 µg/mL); with Bacillus subtilis, 1.48 µM (≈ 0.978 µg/mL). Further, the minimal inhibitory concentration (MIC) amounted to 1.48 µM (≈ 0.978 µg/mL) in the test on Bacillus cereus, 0.74 µM (≈ 0.489 µg/mL) in the test on Proteus mirabilis and 23.7 µM (≈ 15.6 µg/mL) with Staphylococcus aureus [5]. In addition, the Ratio in the test on Staphylococcus aureus [3] is on record as 1. Besides, the MBC in the test on Staphylococcus aureus [5] was 23.7 µM (≈ 15.6 µg/mL).

Consider `CCCc1nn(CN2CCN(c3cc4c(cc3F)c(=O)c(C(=O)O)cn4C3CC3)CC2)c(=S)n1-c1cccc(I)c1`, for which the MIC in the test on Pseudomonas aeruginosa [1] amounted to 22.7 µM (≈ 15.6 µg/mL); in [2] it was 90.8 µM (≈ 62.5 µg/mL); with Micrococcus luteus, 182 µM (≈ 125 µg/mL); against Staphylococcus aureus [4], 90.8 µM (≈ 62.5 µg/mL); against Escherichia coli, 0.71 µM (≈ 0.489 µg/mL); against Bacillus subtilis, 5.68 µM (≈ 3.91 µg/mL). Further, the values for the minimal inhibitory concentration (MIC) with Bacillus cereus, with Proteus mirabilis and against Staphylococcus aureus [5] were 22.7 µM (≈ 15.6 µg/mL), 2.83 µM (≈ 1.95 µg/mL) and 182 µM (≈ 125 µg/mL), respectively. In addition, the Ratio in the test on Staphylococcus aureus [3] is listed as 1. This molecule registered an MBC in the test on Staphylococcus aureus [5] of 182 µM (≈ 125 µg/mL).

For `COc1ccc(-n2c(-c3cccc(Cl)c3)nn(CN3CCN(c4cc5c(cc4F)c(=O)c(C(=O)O)cn5C4CC4)CC3)c2=S)cc1`, the MIC against Pseudomonas aeruginosa [1] stood at 0.36 µM (≈ 0.238 µg/mL); in test [2], 1.48 µM (≈ 0.979 µg/mL); against Micrococcus luteus, 2.95 µM (≈ 1.95 µg/mL); against Staphylococcus aureus [4] it was 1.48 µM (≈ 0.979 µg/mL); against Escherichia coli it was 0.023 µM (≈ 0.0152 µg/mL); against Bacillus subtilis, 0.09 µM (≈ 0.0595 µg/mL). The MIC turned out to be 0.36 µM (≈ 0.238 µg/mL) against Bacillus cereus, 0.023 µM (≈ 0.0152 µg/mL) with Proteus mirabilis and 0.74 µM (≈ 0.489 µg/mL) against Staphylococcus aureus [5]. The Ratio in the test on Staphylococcus aureus [3] amounted to 1. In the test with Staphylococcus aureus [5], the minimal bactericidal concentration (MBC) was determined as 0.74 µM (≈ 0.489 µg/mL).
